Test results: ChEMBL document CHEMBL1909613, “Synthesis and biological activity of new bispyridinium salts of 4,4'-bispyridyl-5,5'-perfluoroalkyl-2,2'-bisoxazoles” (Eur J Med Chem, 2011)

What was measured:
Choline kinase alpha = Choline kinase alpha (Homo sapiens, UniProt P35790); assay: Inhibition of recombinant human Choline kinase alpha using [methyl-14C]choline chloride as substrate after 30 mins by autoradiography
Procedure, shortened: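 Extracts from cells expressing recombinant human ChoK were incubated 30 min at 37 °C in 100 mM Tris pH 8, 10 mM MgCl2, 10 mM ATP and [methyl-14C]choline chloride. Reaction stopped on ice with 500 mM EDTA. Choline and phosphocholine were separated by silica TLC (0.9% NaCl:methanol:ammonium hydroxide 50:70:5) and quantified by electronic autoradiography. IC50 came from a Hill-equation least-squares fit of PCho/(PCho+Cho) versus inhibitor concentration.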

HT-29 = assay: Cytotoxicity against human HT-29 cells after 72 hrs by MTT assay; format: functional, cell-based
Procedure, shortened: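 HT-29 cells grown in DMEM with 10% FBS at 37 °C, 95% humidity, 5% CO2. Seeded and held 24 h, then exposed to increasing concentrations in fresh medium for 72 h, quadruplicate wells per concentration. Viability by MTT absorbance at 595 nm. IC50 from a plot of log OD versus log drug concentration.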

Chain of Choline kinase alpha (P35790 whole entry): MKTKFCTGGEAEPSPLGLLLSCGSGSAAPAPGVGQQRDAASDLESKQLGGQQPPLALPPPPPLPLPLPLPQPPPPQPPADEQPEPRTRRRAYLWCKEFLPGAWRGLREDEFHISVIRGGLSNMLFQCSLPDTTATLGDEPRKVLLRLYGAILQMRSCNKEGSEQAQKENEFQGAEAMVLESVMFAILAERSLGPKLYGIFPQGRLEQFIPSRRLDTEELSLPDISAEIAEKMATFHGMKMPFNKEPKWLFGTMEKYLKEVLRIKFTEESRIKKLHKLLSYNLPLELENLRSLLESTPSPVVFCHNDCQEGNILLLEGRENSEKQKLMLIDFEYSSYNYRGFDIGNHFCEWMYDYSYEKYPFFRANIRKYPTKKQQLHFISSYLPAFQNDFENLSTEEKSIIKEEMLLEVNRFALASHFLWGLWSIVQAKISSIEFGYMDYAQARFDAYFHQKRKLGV

| Compound | IC50 (Choline kinase alpha) | IC50 (HT-29; Homo sapiens, HT-29, 72 h) | IC50 (HT-29; ht-29) |
| --- | --- | --- | --- |
| OCC[n+]1ccc(-c2nc(-c3ccc(-c4ccc(-c5nc(-c6cc[n+](CCO)cc6)c(C(F)(F)C(F)(F)F)o5)cc4)cc3)oc2C(F)(F)C(F)(F)F)cc1 | 9.65 µM | 0.84 µM |  |
| OCC[n+]1ccc(-c2nc(-c3ccc(-c4ccc(-c5nc(-c6cc[n+](CCO)cc6)c(C(F)(F)F)o5)cc4)cc3)oc2C(F)(F)F)cc1 [listing 1 of 2 here] | 23.8 µM | 1.5 µM |  |
| OCC[n+]1ccc(-c2nc(-c3ccc(-c4ccc(-c5nc(-c6cc[n+](CCO)cc6)c(C(F)(F)F)o5)cc4)cc3)oc2C(F)(F)F)cc1 [listing 2 of 2 here] | > 20 µM |  | 1.85 µM |
| OCC[n+]1ccc(-c2nc(-c3ccc(-c4ccc(-c5nc(-c6cc[n+](CCO)cc6)c(C(F)(F)C(F)(F)C(F)(F)F)o5)cc4)cc3)oc2C(F)(F)C(F)(F)C(F)(F)F)cc1 | 17.3 µM | 2.26 µM |  |
| CN(C)C(=O)C[n+]1ccc(-c2nc(-c3ccc(-c4ccc(-c5nc(-c6cc[n+](CC(=O)N(C)C)cc6)c(C(F)(F)C(F)(F)C(F)(F)F)o5)cc4)cc3)oc2C(F)(F)C(F)(F)C(F)(F)F)cc1 | 4.25 µM | 2.5 µM |  |
| CN(C)C(=O)C[n+]1ccc(-c2nc(-c3ccc(-c4ccc(-c5nc(-c6cc[n+](CC(=O)N(C)C)cc6)c(C(F)(F)F)o5)cc4)cc3)oc2C(F)(F)F)cc1 | 0.3 µM | 4 µM |  |
| CN(C)C(=O)C[n+]1ccc(-c2nc(-c3ccc(-c4ccc(-c5nc(-c6cc[n+](CC(=O)N(C)C)cc6)c(C(F)(F)C(F)(F)F)o5)cc4)cc3)oc2C(F)(F)C(F)(F)F)cc1 | 2 µM |  | 5.5 µM |
| OCC[n+]1ccc(-c2nc(-c3ccc(C(c4ccc(-c5nc(-c6cc[n+](CCO)cc6)c(C(F)(F)C(F)(F)F)o5)cc4)(C(F)(F)F)C(F)(F)F)cc3)oc2C(F)(F)C(F)(F)F)cc1 [listing 1 of 2 here] | 4.4 µM | 6 µM |  |
| OCC[n+]1ccc(-c2nc(-c3ccc(C(c4ccc(-c5nc(-c6cc[n+](CCO)cc6)c(C(F)(F)C(F)(F)C(F)(F)F)o5)cc4)(C(F)(F)F)C(F)(F)F)cc3)oc2C(F)(F)C(F)(F)C(F)(F)F)cc1 | 13.5 µM | 6.35 µM |  |
| OCC[n+]1ccc(-c2nc(-c3ccc(C(c4ccc(-c5nc(-c6cc[n+](CCO)cc6)c(C(F)(F)C(F)(F)F)o5)cc4)(C(F)(F)F)C(F)(F)F)cc3)oc2C(F)(F)C(F)(F)F)cc1 [listing 2 of 2 here] | 4.2 µM |  | 7.7 µM |
| FC(F)(F)C(F)(F)c1oc(-c2ccc(C(c3ccc(-c4nc(-c5cc[n+](CCCl)cc5)c(C(F)(F)C(F)(F)F)o4)cc3)(C(F)(F)F)C(F)(F)F)cc2)nc1-c1cc[n+](CCCl)cc1 | 14.2 µM | 9.3 µM |  |
| FC(F)(F)c1oc(-c2ccc(C(c3ccc(-c4nc(-c5cc[n+](CCCl)cc5)c(C(F)(F)F)o4)cc3)(C(F)(F)F)C(F)(F)F)cc2)nc1-c1cc[n+](CCCl)cc1 | 12.5 µM | 13.8 µM |  |
| FC(F)(F)C(F)(F)C(F)(F)c1oc(-c2ccc(C(c3ccc(-c4nc(-c5cc[n+](CCCl)cc5)c(C(F)(F)C(F)(F)C(F)(F)F)o4)cc3)(C(F)(F)F)C(F)(F)F)cc2)nc1-c1cc[n+](CCCl)cc1 | 11.6 µM | 15.5 µM |  |
| CN(C)C(=O)C[n+]1ccc(-c2nc(-c3ccc(C(c4ccc(-c5nc(-c6cc[n+](CC(=O)N(C)C)cc6)c(C(F)(F)F)o5)cc4)(C(F)(F)F)C(F)(F)F)cc3)oc2C(F)(F)F)cc1 | 6.15 µM | > 20 µM |  |
| CN(C)C(=O)C[n+]1ccc(-c2nc(-c3ccc(-c4nc(-c5cc[n+](CC(=O)N(C)C)cc5)c(C(F)(F)F)o4)cc3)oc2C(F)(F)F)cc1 | 1.35 µM | > 50 µM |  |
| CN(C)C(=O)C[n+]1ccc(-c2nc(-c3ccc(-c4nc(-c5cc[n+](CC(=O)N(C)C)cc5)c(C(F)(F)C(F)(F)F)o4)cc3)oc2C(F)(F)C(F)(F)F)cc1 | 15 µM | > 50 µM |  |
